# Measured values as given in ChEMBL document CHEMBL3872252, “New bithiazolyl hydrazones: Novel synthesis, characterization and antitubercular evaluation” (Bioorg Med Chem Lett, 2017).
# Experiments:
# [1] = Cytotoxicity against human MCF7 cells by MTT assay; format: toxicity, cell-based
# Bacillus subtilis [2] = assay: Growth inhibition of Bacillus subtilis at 30 ug/ml; format: functional; details: read-out: GI
# [3] = Antitubercular activity against Mycobacterium bovis BCG ATCC 35743 active stage measured on day 8 by nitrate reductase based two-fold dilution assay; format: functional, Mycobacterium bovis BCG str. ATCC 35743; details: Mycobacterium tuberculosis variant bovis BCG, ATCC 35743, 192 h
# Pseudomonas aeruginosa [4] = assay: Antibacterial activity against Pseudomonas aeruginosa; format: functional
# [5] = Antitubercular activity against Mycobacterium tuberculosis H37Ra ATCC 25177 active stage infected in human THP1 cells measured on day 8 by nitrate reductase assay; format: functional, THP-1; details: ATCC 25177, 192 h
# [6] = Antitubercular activity against Mycobacterium tuberculosis H37Ra ATCC 25177 dormant stage infected in human THP1 cells measured on day 12 by nitrate reductase assay; format: functional, THP-1; details: ATCC 25177, 288 h
# [7] = Selectivity index, ratio of GI50 for human HCT116 cells to MIC90 for Mycobacterium tuberculosis H37Ra ATCC 25177 dormant stage; format: toxicity, cell-based, HCT-116; details: read-out: Selectivity Index
# Outline: (§1)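 Cytotoxicity was measured on human MCF-7, HCT116 and THP-1 cells by MTT assay, with paclitaxel as reference. The selectivity index is GI50 for the given cell line divided by MIC90 for the given mycobacterial strain and stage.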
# Escherichia coli [8] = assay: Antibacterial activity against Escherichia coli; format: functional
# Staphylococcus aureus [9] = assay: Growth inhibition of Staphylococcus aureus at 10 ug/ml; format: functional; details: read-out: GI
# Staphylococcus aureus [10] = assay: Growth inhibition of Staphylococcus aureus at 30 ug/ml; format: functional; details: read-out: GI
# Bacillus subtilis [11] = assay: Antibacterial activity against Bacillus subtilis; format: functional
# [12] = Selectivity index, ratio of GI50 for human THP1 cells to MIC90 for Mycobacterium tuberculosis H37Ra ATCC 25177 dormant stage; format: toxicity, cell-based, THP-1; details: read-out: Selectivity Index; outline: as §1
# [13] = Antitubercular activity against Mycobacterium tuberculosis H37Ra ATCC 25177 dormant stage measured on day 12 by XTT reduction menadione based two-fold dilution assay; format: functional; details: ATCC 25177, 288 h
# Outline: (§2)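 M. tuberculosis H37Ra ATCC 25177 was exposed to 0.7–100 μg/mL in two-fold steps (0.7, 1.5, 3.1 … 100). Active stage was read after 8 days and dormant stage after 12 days of incubation. Inhibition was read by XTT reduction menadione assay (XRMA), absorbance 470 nm. MIC90 is the concentration giving ≥90% inhibition (µg/mL).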
# [14] = Antitubercular activity against Mycobacterium tuberculosis H37Ra ATCC 25177 active stage measured on day 8 by XTT reduction menadione based two-fold dilution assay; format: functional; details: ATCC 25177, 192 h; outline: as §2
# Pseudomonas aeruginosa [15] = assay: Growth inhibition of Pseudomonas aeruginosa at 10 ug/ml; format: functional; details: read-out: GI
# [16] = Cytotoxicity against human THP1 cells by MTT assay; format: toxicity, cell-based, THP-1
# [17] = Selectivity index, ratio of GI50 for human HCT116 cells to MIC90 for Mycobacterium bovis BCG ATCC 35743 active stage; format: toxicity, cell-based, HCT-116; details: read-out: Selectivity Index
# Outline: (§3)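 Cytotoxicity was measured on human MCF-7, HCT116 and THP-1 cells by MTT assay, with paclitaxel as reference. GI50 is the concentration inhibiting 50% of cell growth. The selectivity index is GI50 for the given cell line divided by MIC90 for the given mycobacterial strain and stage.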
# Escherichia coli [18] = assay: Growth inhibition of Escherichia coli at 3 ug/ml; format: functional; details: read-out: GI
# Outline: (§4)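 Screened against Gram-negative E. coli and P. aeruginosa and Gram-positive S. aureus and B. subtilis. Compound was tested at 3 µg/ml, and the read-out is percent growth inhibition.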
# [19] = Selectivity index, ratio of GI50 for human HCT116 cells to MIC90 for Mycobacterium bovis BCG ATCC 35743 dormant stage; format: toxicity, cell-based, HCT-116; details: read-out: Selectivity Index; outline: as §1
# Escherichia coli [20] = assay: Growth inhibition of Escherichia coli at 10 ug/ml; format: functional; details: read-out: GI
# Pseudomonas aeruginosa [21] = assay: Growth inhibition of Pseudomonas aeruginosa at 30 ug/ml; format: functional; details: read-out: GI
# Staphylococcus aureus [22] = assay: Growth inhibition of Staphylococcus aureus at 3 ug/ml; format: functional; details: read-out: GI; outline: as §4
# [23] = Antitubercular activity against Mycobacterium bovis BCG ATCC 35743 dormant stage measured on day 12 by nitrate reductase based two-fold dilution assay; format: functional, Mycobacterium bovis BCG str. ATCC 35743; details: Mycobacterium tuberculosis variant bovis BCG, ATCC 35743, 288 h
# Staphylococcus aureus [24] = assay: Antibacterial activity against Staphylococcus aureus; format: functional
# [25] = Cytotoxicity against human HCT116 cells by MTT assay; format: toxicity, cell-based, HCT-116
# Bacillus subtilis [26] = assay: Growth inhibition of Bacillus subtilis at 10 ug/ml; format: functional; details: read-out: GI
# Escherichia coli [27] = assay: Growth inhibition of Escherichia coli at 30 ug/ml; format: functional; details: read-out: GI
# Pseudomonas aeruginosa [28] = assay: Growth inhibition of Pseudomonas aeruginosa at 3 ug/ml; format: functional; details: read-out: GI; outline: as §4
# [29] = Selectivity index, ratio of GI50 for human HCT116 cells to MIC90 for Mycobacterium tuberculosis H37Ra ATCC 25177 active stage; format: toxicity, cell-based, HCT-116; details: read-out: Selectivity Index; outline: as §3
# Bacillus subtilis [30] = assay: Growth inhibition of Bacillus subtilis at 3 ug/ml; format: functional; details: read-out: GI; outline: as §4
smiles,measurement,setting,value
C/C(=N\Nc1nc(-c2ccc(Br)cc2)cs1)c1sc(-c2ccccc2)nc1C,GI50,[1]; MCF7 cells,26.3 µg/mL
same,GI90,[1]; mcf7,> 100 µg/mL
same,inhibition of growth at 30 µg/mL,Bacillus subtilis [2],96.5%
same,IC50,[3],> 100 µg/mL
same,MIC90,[3],> 100 µg/mL
same,IC50,Pseudomonas aeruginosa [4],0.416 µg/mL
same,MIC,Pseudomonas aeruginosa [4],1.05 µg/mL
same,MIC90,[5],> 100 µg/mL
same,MIC90,[6],> 100 µg/mL
same,selectivity ratio,[7],1
same,IC50,Escherichia coli [8],0.475 µg/mL
same,MIC,Escherichia coli [8],1.14 µg/mL
same,inhibition of growth at 10 µg/mL,Staphylococcus aureus [9],94.3%
same,inhibition of growth at 30 µg/mL,Staphylococcus aureus [10],96.8%
same,IC50,Bacillus subtilis [11],0.526 µg/mL
same,MIC,Bacillus subtilis [11],1.95 µg/mL
same,selectivity ratio,[12],1
same,IC50,[13],0.14 µg/mL
same,MIC90,[13],57.7 µg/mL
same,IC50,[14],0.18 µg/mL
same,MIC90,[14],> 100 µg/mL
same,inhibition of growth at 10 µg/mL,Pseudomonas aeruginosa [15],95.8%
same,GI50,[16]; THP1 cells,48.9 µg/mL
same,GI90,[16]; thp-1,> 100 µg/mL
same,selectivity ratio,[17],1
same,inhibition of growth at 3 µg/mL,Escherichia coli [18],93%
same,selectivity ratio,[19],1
same,inhibition of growth at 10 µg/mL,Escherichia coli [20],94.4%
same,inhibition of growth at 30 µg/mL,Pseudomonas aeruginosa [21],98.4%
same,inhibition of growth at 3 µg/mL,Staphylococcus aureus [22],92.8%
same,IC50,[23],> 100 µg/mL
same,MIC90,[23],> 100 µg/mL
same,IC50,Staphylococcus aureus [24],0.453 µg/mL
same,MIC,Staphylococcus aureus [24],1.84 µg/mL
same,GI50,[25]; HCT116 cells,55.6 µg/mL
same,GI90,[25]; hct-116,> 100 µg/mL
same,inhibition of growth at 10 µg/mL,Bacillus subtilis [26],93.8%
same,inhibition of growth at 30 µg/mL,Escherichia coli [27],96.7%
same,inhibition of growth at 3 µg/mL,Pseudomonas aeruginosa [28],94.3%
same,selectivity ratio,[29],1
same,inhibition of growth at 3 µg/mL,Bacillus subtilis [30],92.3%
CC1(C)S[C@@H]2[C@H](NC(=O)[C@H](N)c3ccccc3)C(=O)N2[C@H]1C(=O)O [AMPICILLIN],MIC,Pseudomonas aeruginosa [4],4.36 µg/mL
same,MIC,Escherichia coli [8],1.46 µg/mL
same,MIC,Bacillus subtilis [11],10.3 µg/mL
same,MIC,Staphylococcus aureus [24],1 µg/mL
NC[C@H]1O[C@H](O[C@H]2[C@H](O)[C@@H](O[C@H]3O[C@H](CO)[C@@H](O)[C@H](N)[C@H]3O)[C@H](N)C[C@@H]2N)[C@H](O)[C@@H](O)[C@@H]1O [KANAMYCIN],MIC,Pseudomonas aeruginosa [4],0.49 µg/mL
same,MIC,Escherichia coli [8],1.62 µg/mL
same,MIC,Bacillus subtilis [11],1.35 µg/mL
same,MIC,Staphylococcus aureus [24],> 30 µg/mL
